Measurements: ChEMBL document CHEMBL1152945, “Synthesis and biological activity of a fluorescent schweinfurthin analogue” (Bioorg Med Chem, 2009)
Calls of active or inactive are those of the source. The calls are words filed in the database; no cut-off is given here.

Columns and labels:
SNB-75 = experiment: Cytotoxicity against human SNB75 cells after 44 hrs by MTT assay; format: functional; settings: SNB-75, 44 h
SF-295 [1] = experiment: Cytotoxicity against human SF295 cells after 44 hrs by MTT assay; format: functional, cell-based; settings: SF-295, 44 h
Outline: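 SF-295 glioblastoma cells grown in RPMI 1640 with 10% fetal calf serum and pen-strep at 37 °C, 5% CO2. Plated in 24-well plates and dosed at 65% confluency. Thiazolyl blue tetrazolium added 44 h after treatment. At 48 h, HCl/Triton X-100/isopropanol solubiliser added, then overnight at 37 °C with gentle agitation. Absorbance read at 540 nm, 630 nm reference.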

SF-539 = experiment: Cytotoxicity against human SF539 cells after 44 hrs by MTT assay; format: functional; settings: SF-539, 44 h
SF-295 [2] = experiment: Inhibition of ROCK in human SF295 cells assessed as change in morphology at 10 uM after 24 hrs using DAPI staining by multi-photon microscopy; format: cell-based
Outline: (§1)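 Cells grown on sterile coverslips to 65% confluency, then treated. Then fixed in 3.7% formaldehyde for 15 min, permeabilized in 0.2% Triton X-100 for 4 min, blocked in 1% BSA for 30 min and stained 20 min with phalloidin for F-actin. Mounted in DAPI-containing medium, imaged by multi-photon microscopy. SF-295 kept in RPMI 1640; A549 in F-12; both with 10% FCS.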

A549 [3] = experiment: Effect on morphology in human A549 cells assessed as induction of ruffled F-actin at 10 uM after 24 hrs using DAPI staining by multi-photon microscopy; format: functional, cell-based; outline: as §1
SF-295 [4] = experiment: Effect on morphology of human SF295 cells assessed as induction of ruffled F-actin at 10 uM after 24 hrs using DAPI staining by multi-photon microscopy; format: functional, cell-based; outline: as §1
A549 [5] = experiment: Cytotoxicity against human A549 cells after 44 hrs by MTT assay; format: functional, cell-based
Outline: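 A549 cells in F-12 medium with 10% fetal calf serum and pen-strep, 37 °C, 5% CO2, treated in 24-well plates at 65% confluency. MTT added 44 h after treatment; at 48 h, solubilizer (HCl, Triton X-100, isopropanol) added, overnight at 37 °C with gentle agitation. Absorbance read at 540 nm with 630 nm reference.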

SF-295 [6] = experiment: Effect on cytosolic localization in human SF295 cells assessed as increase in fluorescence intensity at 100 nM by fluorescence microscopy; format: functional, cell-based
Outline: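 SF-295 cells on sterile coverslips at 65% confluency, treated for varied intervals across a concentration range. Washed three times in complete medium to remove compound, mounted right away, and live compound fluorescence imaged by multi-photon microscopy against untreated-cell autofluorescence.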

A549 [7] = experiment: Effect on morphology of human A549 cells at 500 nM after 48 hrs using DAPI staining by multi-photon microscopy; format: functional, cell-based; outline: as §1
SF-295 [8] = experiment: Effect on morphology of human SF295 cells at 500 nM after 24 hrs using DAPI staining by multi-photon microscopy; format: functional, cell-based; outline: as §1
A549 [9] = experiment: Effect on morphology of human A549 cells at 500 nM after 24 hrs using DAPI staining by multi-photon microscopy; format: functional, cell-based; outline: as §1
SF-295 [10] = experiment: Effect on morphology of human SF295 cells at 500 nM after 48 hrs using DAPI staining by multi-photon microscopy; format: functional, cell-based; outline: as §1

CC(C)=CCC/C(C)=C/Cc1c(O)cc(/C=C/c2cc(O)c3c(c2)C[C@@H]2C(C)(C)[C@H](O)[C@H](O)C[C@@]2(C)O3)cc1O [SCHWEINFURTHIN A]
GI50 (SNB-75): 15 nM
GI50 (SF-295 [1]): 11 nM
GI50 (SF-539): 10 nM

COc1cc(/C=C/c2cc(O)c(C/C=C(\C)CCC=C(C)C)c(O)c2)cc2c1O[C@]1(C)CC[C@@H](O)C(C)(C)[C@H]1C2
Activity (SF-295 [2]): Active

C[C@@H](N)[C@H]1CC[C@H](C(=O)Nc2ccncc2)CC1
Activity (A549 [3]): Active
Activity (SF-295 [4]): Active

COc1cc(/C=C/c2cc(O)c(/C=C/c3cccc(O)c3)c(O)c2)cc2c1O[C@]1(C)CC[C@@H](O)C(C)(C)[C@H]1C2
Activity (A549 [5]): Active
Activity (SF-295 [6]): Active
Activity (SF-295 [2]): Active
Activity (A549 [7]): inactive
Activity (SF-295 [8]): inactive
IC50 (SF-295 [1]): 800 nM
Activity (A549 [9]): inactive
Activity (SF-295 [10]): Active
